Measurements as given in ChEMBL document CHEMBL3244155, “Inhibitory analogues of the luteinizing hormone-releasing hormone having D-aromatic residues in positions 2 and 6 and variation in position 3” (1978).
Activity calls are given as the source filed them. The calls are words filed in the database; no cut-off is given here. Non-standard residues stand in square brackets, D forms with d. Residues, ends and D or L forms follow the SMILES beside them. pGlu = O=C1CC[C@@H](C(=O)O)N1

Tests used:
[1] = molecular target: T1, Gonadotropin-releasing hormone receptor (Rattus norvegicus) (UniProt P30969); experiment: Agonist activity at LH-RH receptor in Sprague-Dawley rat pituitary gland assessed as change in LH release at 100 ug/ml measured for 6 hrs by RIA
T1 sequence (whole entry): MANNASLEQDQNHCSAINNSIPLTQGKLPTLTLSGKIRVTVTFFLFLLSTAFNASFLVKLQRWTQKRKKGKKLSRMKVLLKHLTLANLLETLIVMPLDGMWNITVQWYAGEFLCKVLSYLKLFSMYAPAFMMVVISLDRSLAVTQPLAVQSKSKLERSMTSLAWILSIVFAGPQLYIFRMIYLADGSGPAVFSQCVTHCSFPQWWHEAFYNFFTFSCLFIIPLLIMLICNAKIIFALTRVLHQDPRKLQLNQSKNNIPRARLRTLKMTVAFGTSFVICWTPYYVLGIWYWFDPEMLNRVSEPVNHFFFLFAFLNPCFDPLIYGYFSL
Method in brief: (§1)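 Two pituitaries from 20-day-old female Sprague-Dawley rats incubated 6 h at 37 °C in 1 mL lactated Ringer's with shaking. Medium removed hourly and replaced. Analogue alone added at hours 3–6. LH and FSH measured by RIA, expressed as ng/mL of medium against LH-LER-1240-2 and NIAMDD rat FSH RP-1 standards. Change reported with SEM.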

[2] = molecular target: T1, Gonadotropin-releasing hormone receptor (Rattus norvegicus); experiment: Antagonist activity at LH-RH receptor in Sprague-Dawley rat pituitary gland assessed as change in LHRH-stimulated LH release at 1 ug/ml preincubated for 4 hrs followed by LH-RH addition at 5th and 6th hr 5 mins post compound addition and measured for 6 hrs by RIA
Method in brief: (§2)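 Pituitaries from 20-day-old female Sprague-Dawley rats, two per 1 mL lactated Ringer's, shaken 6 h at 37 °C with medium changed each hour. Analogue added at hours 3–6. LH-RH 0.6 ng/mL medium added 5 min after peptide at hours 5 and 6. LH and FSH measured by RIA against rat standards. Change in ng/mL with SEM and p values.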

[3] = molecular target: T1, Gonadotropin-releasing hormone receptor (Rattus norvegicus); experiment: Antagonist activity at LH-RH receptor in Sprague-Dawley rat pituitary gland assessed as change in LHRH-stimulated FSH release at 1 ug/ml preincubated for 4 hrs followed by LH-RH addition at 5th and 6th hr 5 mins post compound addition and measured for 6 hrs by RIA; method in brief: as §2
[4] = test system: Rattus norvegicus; experiment: Antiovulatory activity in rat assessed as inhibition of ovulation at 750 ug, sc relative to vehicle-treated control; type: functional
Method in brief: (§3)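 Rats with 4-day cycles given one sc injection of analogue in corn oil on proestrus, between 12 and 12:30 p.m. Controls received 0.3 mL corn oil. Ova shed were counted on estrus. Percent of rats with ovulation inhibited was recorded, with ova per ovulating rat ± SEM.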

[5] = molecular target: T1, Gonadotropin-releasing hormone receptor (Rattus norvegicus); experiment: Antagonist activity at LH-RH receptor in Sprague-Dawley rat pituitary gland assessed as change in LHRH-stimulated FSH release at 100 ug/ml preincubated for 4 hrs followed by LH-RH addition at 5th and 6th hr 5 mins post compound addition and measured for 6 hrs by RIA; method in brief: as §2
[6] = molecular target: T1, Gonadotropin-releasing hormone receptor (Rattus norvegicus); experiment: Antagonist activity at LH-RH receptor in Sprague-Dawley rat pituitary gland assessed as change in LHRH-stimulated LH release at 100 ug/ml preincubated for 4 hrs followed by LH-RH addition at 5th and 6th hr 5 mins post compound addition and measured for 6 hrs by RIA; method in brief: as §2
[7] = molecular target: T1, Gonadotropin-releasing hormone receptor (Rattus norvegicus); experiment: Antagonist activity at LH-RH receptor in Sprague-Dawley rat pituitary gland assessed as change in LHRH-stimulated LH release at 0.1 ug/ml preincubated for 4 hrs followed by LH-RH addition at 5th and 6th hr 5 mins post compound addition and measured for 6 hrs by RIA; method in brief: as §2
[8] = molecular target: T1, Gonadotropin-releasing hormone receptor (Rattus norvegicus); experiment: Agonist activity at LH-RH receptor in Sprague-Dawley rat pituitary gland assessed as change in FSH release at 100 ug/ml measured for 6 hrs by RIA; method in brief: as §1
[9] = molecular target: T1, Gonadotropin-releasing hormone receptor (Rattus norvegicus); experiment: Antagonist activity at LH-RH receptor in Sprague-Dawley rat pituitary gland assessed as change in LHRH-stimulated FSH release at 0.1 ug/ml preincubated for 4 hrs followed by LH-RH addition at 5th and 6th hr 5 mins post compound addition and measured for 6 hrs by RIA; method in brief: as §2
[10] = test system: Rattus norvegicus; experiment: Antiovulatory activity in rat assessed as inhibition of ovulation at 375 ug, sc relative to vehicle-treated control; type: functional; method in brief: as §3
[11] = molecular target: T1, Gonadotropin-releasing hormone receptor (Rattus norvegicus); experiment: Antagonist activity at LH-RH receptor in Sprague-Dawley rat pituitary gland assessed as change in LHRH-stimulated FSH release at 10 ug/ml preincubated for 4 hrs followed by LH-RH addition at 5th and 6th hr 5 mins post compound addition and measured for 6 hrs by RIA; method in brief: as §2
[12] = molecular target: T1, Gonadotropin-releasing hormone receptor (Rattus norvegicus); experiment: Antagonist activity at LH-RH receptor in Sprague-Dawley rat pituitary gland assessed as change in LHRH-stimulated LH release at 10 ug/ml preincubated for 4 hrs followed by LH-RH addition at 5th and 6th hr 5 mins post compound addition and measured for 6 hrs by RIA; method in brief: as §2
[13] = test system: Rattus norvegicus; experiment: Antiovulatory activity in rat assessed as inhibition of ovulation at 1500 ug, sc relative to vehicle-treated control; type: functional; method in brief: as §3

Row | Structure (SMILES) | Activity [1] | Activity [2] [ng/mL] | Activity [3] [ng/mL] | Activity [5] [ng/mL] | Activity [6] [ng/mL] | Activity [7] [ng/mL] | Activity [8] | Activity [9] [ng/mL] | Activity [11] [ng/mL] | Activity [12] [ng/mL] | inhibition (INH) [4] [%] | inhibition (INH) [10] [%] | inhibition (INH) [13] [%]
1 | CC(C)C[C@H](NC(=O)[C@@H](Cc1c[nH]c2ccccc12)NC(=O)[C@H](Cc1ccc(O)cc1)NC(=O)[C@H](CO)NC(=O)[C@@H](Cc1ccccc1)NC(=O)[C@@H](Cc1ccccc1)NC(=O)[C@@H]1CCC(=O)N1)C(=O)N[C@@H](CCCNC(=N)N)C(=O)N1CCC[C@H]1C(=O)NCC(N)=O | inactive | 39 | 70 | -814 | 10 | 97 | inactive | 2120 | – | – | 40 | – | –
2 | CSCC[C@H](NC(=O)[C@@H](Cc1ccccc1)NC(=O)[C@@H]1CCC(=O)N1)C(=O)N[C@@H](CO)C(=O)N[C@@H](Cc1ccc(O)cc1)C(=O)N[C@H](Cc1c[nH]c2ccccc12)C(=O)N[C@@H](CC(C)C)C(=O)N[C@@H](CCCNC(=N)N)C(=O)N1CCC[C@H]1C(=O)NCC(N)=O | inactive | 52 | -291 | -672 | 10 | 77 | inactive | 3270 | – | – | 20 | – | –
3 | CC[C@H](C)[C@H](NC(=O)[C@@H](Cc1ccccc1)NC(=O)[C@@H]1CCC(=O)N1)C(=O)N[C@@H](CO)C(=O)N[C@@H](Cc1ccc(O)cc1)C(=O)N[C@H](Cc1c[nH]c2ccccc12)C(=O)N[C@@H](CC(C)C)C(=O)N[C@@H](CCCNC(=N)N)C(=O)N1CCC[C@H]1C(=O)NCC(N)=O | inactive | 21 | -348 | 645 | 68 | 143 | inactive | 2310 | – | – | 0 | – | –
4 | CC(C)C[C@H](NC(=O)[C@@H](Cc1c[nH]c2ccccc12)NC(=O)[C@H](Cc1ccc(O)cc1)NC(=O)[C@H](CO)NC(=O)[C@@H](NC(=O)[C@@H](Cc1ccccc1)NC(=O)[C@@H]1CCC(=O)N1)C(C)C)C(=O)N[C@@H](CCCNC(=N)N)C(=O)N1CCC[C@H]1C(=O)NCC(N)=O | inactive | -32 | -1140 | 110 | 7 | 44 | inactive | 3010 | – | – | 16 | – | 60

The next lines start with results.

Row | Activity [1] | Activity [2] [ng/mL] | Activity [3] [ng/mL] | Activity [5] [ng/mL] | Activity [6] [ng/mL] | Activity [7] [ng/mL] | Activity [8] | Activity [9] [ng/mL] | Activity [11] [ng/mL] | Activity [12] [ng/mL] | Structure (SMILES) | inhibition (INH) [4] [%] | inhibition (INH) [10] [%] | inhibition (INH) [13] [%]
5 | inactive | 17 | 280 | 179 | 12 | 46 | inactive | 1380 | – | – | CC(C)C[C@H](NC(=O)[C@@H](Cc1ccccc1)NC(=O)[C@H](Cc1ccc(O)cc1)NC(=O)[C@H](CO)NC(=O)[C@@H]1CCCN1C(=O)[C@@H](Cc1ccccc1)NC(=O)[C@@H]1CCC(=O)N1)C(=O)N[C@@H](CCCNC(=N)N)C(=O)N1CCC[C@H]1C(=O)NCC(N)=O ([pGlu][dF]PSY[dF]LRPG-NH2) | 100 | 20 | –
6 | inactive | 51 | 1390 | -133 | 18 | 276 | inactive | 5390 | 380 | 34 | CC(C)C[C@H](NC(=O)[C@@H](Cc1ccccc1)NC(=O)[C@H](Cc1ccc(O)cc1)NC(=O)[C@H](CO)NC(=O)[C@H](CCCNC(=N)N)NC(=O)[C@@H](Cc1ccccc1)NC(=O)[C@@H]1CCC(=O)N1)C(=O)N[C@@H](CCCNC(=N)N)C(=O)N1CCC[C@H]1C(=O)NCC(N)=O | 40 | – | –
7 | inactive | 97 | 2450 | 379 | 16 | 159 | inactive | 5470 | 751 | 18 | CC(C)C[C@H](NC(=O)[C@@H](Cc1ccccc1)NC(=O)[C@H](Cc1ccc(O)cc1)NC(=O)[C@H](CO)NC(=O)[C@@H](NC(=O)[C@@H](Cc1ccccc1)NC(=O)[C@@H]1CCC(=O)N1)[C@@H](C)O)C(=O)N[C@@H](CCCNC(=N)N)C(=O)N1CCC[C@H]1C(=O)NCC(N)=O | 0 | – | –
8 | inactive | 127 | 3450 | 321 | 13 | 339 | inactive | 4590 | 518 | 22 | CC(C)C[C@H](NC(=O)[C@@H](Cc1ccccc1)NC(=O)[C@H](Cc1ccc(O)cc1)NC(=O)[C@H](CO)NC(=O)CN(C)C(=O)[C@@H](Cc1ccccc1)NC(=O)[C@@H]1CCC(=O)N1)C(=O)N[C@@H](CCCNC(=N)N)C(=O)N1CCC[C@H]1C(=O)NCC(N)=O | 50 | – | –
